Measurements taken from ChEMBL document CHEMBL3745692, “Novel iodoacetamido benzoheterocyclic derivatives with potent antileukemic activity are inhibitors of STAT5 phosphorylation” (Eur J Med Chem, 2016).

Assays:
K562 [1] = assay: Cell cycle arrest in human K562 cells assessed as accumulation at S-phase at 0.75 uM for 24 hrs by propidium iodide staining based flow cytometry (reference value: 47.84%); format: functional
Method in brief: (§1)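 K562 cells were exposed to compound for 24 h. They were then washed in ice-cold PBS and resuspended at 1×10^6/mL in a hypotonic solution of propidium iodide 50 µg/mL in 0.1% sodium citrate with 0.03% NP-40. After 30 min, DNA content was read by flow cytometry as single-parameter histograms and cell cycle phase distribution (%) was modelled.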

K562 [2] = assay: Cell cycle arrest in human K562 cells assessed as accumulation at G1 phase at 0.75 uM for 24 hrs by propidium iodide staining based flow cytometry (reference value: 39.27%); format: functional; method in brief: as §1
[3] = target: T1, Signal transducer and activator of transcription 5A (Homo sapiens) (UniProt P42229); assay: Inhibition of STAT5 phosphorylation in human K562 cells at 0.75 uM after 24 hrs by flow cytometry (reference value: 315.56); format: cell-based
T1 sequence (whole entry): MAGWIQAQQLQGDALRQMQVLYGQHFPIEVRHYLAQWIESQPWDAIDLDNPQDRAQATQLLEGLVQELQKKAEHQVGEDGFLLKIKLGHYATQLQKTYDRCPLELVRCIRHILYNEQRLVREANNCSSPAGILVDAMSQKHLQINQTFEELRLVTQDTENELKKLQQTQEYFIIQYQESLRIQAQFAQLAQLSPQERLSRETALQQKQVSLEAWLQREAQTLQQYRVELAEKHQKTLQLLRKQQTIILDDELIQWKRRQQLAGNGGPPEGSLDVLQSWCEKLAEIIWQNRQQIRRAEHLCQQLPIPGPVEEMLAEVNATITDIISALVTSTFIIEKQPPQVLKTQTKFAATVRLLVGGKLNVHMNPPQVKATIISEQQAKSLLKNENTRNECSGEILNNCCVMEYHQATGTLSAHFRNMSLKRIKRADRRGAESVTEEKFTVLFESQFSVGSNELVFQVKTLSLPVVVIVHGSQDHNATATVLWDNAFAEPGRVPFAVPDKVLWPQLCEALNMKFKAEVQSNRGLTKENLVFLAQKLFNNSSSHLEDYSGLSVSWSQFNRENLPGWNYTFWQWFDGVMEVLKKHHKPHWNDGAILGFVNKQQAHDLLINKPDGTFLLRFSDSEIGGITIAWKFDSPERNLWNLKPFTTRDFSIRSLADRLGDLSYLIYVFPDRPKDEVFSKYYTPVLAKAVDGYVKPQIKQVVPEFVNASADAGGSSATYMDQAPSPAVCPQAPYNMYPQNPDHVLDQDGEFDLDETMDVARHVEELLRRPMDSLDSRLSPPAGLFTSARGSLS
Method in brief: (§2)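 After 24 h exposure, about 1×10^6 K562 cells were PBS-washed and fixed/permeabilised for 20 min at 4 °C. They were then stained for 30 min at 4 °C with PE-conjugated anti-pSTAT5 monoclonal antibody, with an isotype antibody as control. Median fluorescence was read by flow cytometry and compared with untreated cells stained for pSTAT5.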

K562 [4] = assay: Antiproliferative activity against human K562 cells after 48 hrs by trypan blue dye exclusion assay; format: functional, cell-based; conditions: K562, 48 h
K562 [5] = assay: Cell cycle arrest in human K562 cells assessed as accumulation at G2M-phase at 0.75 uM for 24 hrs by propidium iodide staining based flow cytometry (reference value: 12.89%); format: functional; method in brief: as §1
K562 [6] = assay: Induction of apoptosis in human K562 cells after 48 hrs by annexinV and propidium iodide staining based flow cytometry; format: functional, cell-based; conditions: K562, 48 h
Method in brief: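 After 48 h drug exposure, 1×10^6 cells were washed in PBS and spun at 200×g for 5 min. They were stained with FITC-annexin V plus propidium iodide for 15 min at 20 °C and annexin V-positive cells counted by flow cytometry. Apoptosis was also scored morphologically with acridine orange/ethidium bromide, counting at least 300 cells. AC50 is the concentration inducing apoptosis in 50% of cells; mean ± SE from two to three experiments.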

[7] = target: T1, Signal transducer and activator of transcription 5A (Homo sapiens); assay: Inhibition of STAT5 phosphorylation in human K562 cells at 5 uM after 24 hrs by flow cytometry (reference value: 315.56); format: cell-based; method in brief: as §2
K562 [8] = assay: Cell cycle arrest in human K562 cells assessed as accumulation at G1 phase at 5 uM for 24 hrs by propidium iodide staining based flow cytometry (reference value: 39.27%); format: functional; method in brief: as §1
Tubulin = Tubulin (Bos taurus, UniProt Q6B856+Q862L2+Q862F3); assay: Inhibition of bovine brain tubulin polymerization by spectrophotometry
Method in brief: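 Bovine brain tubulin (10 µM) was pre-incubated with varying compound concentrations in glutamate buffer at 30 °C, then cooled to 0 °C. GTP was added ([…] final) and the mixture warmed to 30 °C. Assembly was followed by turbidity at 350 nm.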

K562 [9] = assay: Cell cycle arrest in human K562 cells assessed as accumulation at G2M-phase at 5 uM for 24 hrs by propidium iodide staining based flow cytometry (reference value: 12.89%); format: functional; method in brief: as §1
K562 [10] = assay: Cell cycle arrest in human K562 cells assessed as accumulation at S-phase at 5 uM for 24 hrs by propidium iodide staining based flow cytometry (reference value: 47.84%); format: functional; method in brief: as §1
K562 [11] = assay: Cell cycle arrest in human K562 cells assessed as accumulation at G2M-phase at 1 uM for 24 hrs by propidium iodide staining based flow cytometry (reference value: 12.89%); format: functional; method in brief: as §1
K562 [12] = assay: Cell cycle arrest in human K562 cells assessed as accumulation at G1 phase at 1 uM for 24 hrs by propidium iodide staining based flow cytometry (reference value: 39.27%); format: functional; method in brief: as §1
Bos taurus = organism: Bos taurus; assay: Inhibition of [3H]colchicine binding to bovine tubulin at 5 uM by DEAE-cellulose filter method
Method in brief: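 Reaction mixtures contained 1 µM tubulin, 5 µM [3H]colchicine and 5 µM test compound. Result is given as % inhibition of colchicine binding ± SD.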

[13] = target: T1, Signal transducer and activator of transcription 5A (Homo sapiens); assay: Inhibition of STAT5 phosphorylation in human K562 cells at 1 uM after 24 hrs by flow cytometry (reference value: 315.56); format: cell-based; method in brief: as §2
K562 [14] = assay: Cell cycle arrest in human K562 cells assessed as accumulation at S-phase at 1 uM for 24 hrs by propidium iodide staining based flow cytometry (reference value: 47.84%); format: functional; method in brief: as §1
K562 [15] = assay: Potency index, ratio IC50 of imatinib mesilate to IC50 of compound for antiprolifertive activity against human K562; format: functional
Method in brief: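 K562 cells grown in RPMI 1640 with 10% FCS at 37 °C, 5% CO2. 2×10^5 cells/mL exposed to a range of concentrations for 48 h. Viable cells counted by trypan blue exclusion, as % of control.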

K562 [16] = assay: Cell cycle arrest in human K562 cells assessed as accumulation at S-phase at 0.5 uM for 24 hrs by propidium iodide staining based flow cytometry (reference value: 47.84%); format: functional
Method in brief: (§3)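 K562 cells in RPMI 1640 with 10% FCS, penicillin/streptomycin and L-glutamine, 5% CO2, 37 °C; exposed 24 h. Cells washed in ice-cold PBS, resuspended at 1×10^6/mL in hypotonic solution of propidium iodide 50 µg/mL in 0.1% sodium citrate plus 0.03% nonidet P-40 for 30 min. DNA content read as single-parameter flow cytometry histograms; phase distribution modelled.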

K562 [17] = assay: Potency index, ratio AC50 of imatinib mesilate to AC50 of compound for induction of apoptosis in human K562; format: functional
Method in brief: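 K562 cells in RPMI 1640 with 10% FCS, treated 48 h over a concentration range. Apoptosis scored morphologically after acridine orange/ethidium bromide staining (≥300 cells counted, chromatin condensation, apoptotic bodies) and by annexin V-FITC/propidium iodide flow cytometry. AC50 is the concentration giving 50% apoptotic cells, mean ± SE of 2–3 experiments.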

[18] = target: T1, Signal transducer and activator of transcription 5A (Homo sapiens); assay: Inhibition of STAT5 phosphorylation in human K562 cells at 0.5 uM after 24 hrs by flow cytometry relative to control; format: cell-based; method in brief: as §2
[19] = target: T1, Signal transducer and activator of transcription 5A (Homo sapiens); assay: Inhibition of STAT5 phosphorylation in human K562 cells at 0.5 uM after 24 hrs by flow cytometry (reference value: 315.56); format: cell-based; method in brief: as §2
K562 [20] = assay: Cell cycle arrest in human K562 cells assessed as accumulation at G1 phase at 0.5 uM for 24 hrs by propidium iodide staining based flow cytometry (reference value: 39.27%); format: functional; method in brief: as §3
K562 [21] = assay: Cell cycle arrest in human K562 cells assessed as accumulation at G2M-phase at 0.5 uM for 24 hrs by propidium iodide staining based flow cytometry (reference value: 12.89%); format: functional; method in brief: as §3

SMILES: COc1cc(C(=O)c2cc3cc(NC(=O)CI)cc(OC)c3o2)cc(OC)c1OC
- Activity (K562 [1]): 57.32%
- Activity (K562 [2]): 34.66%
- Flu intensity [3]: 316
- IC50 (K562 [4]): 400 nM
- Activity (K562 [5]): 8.02%
- AC50 (K562 [6]): 2200 nM

SMILES: O=C(CI)Nc1c(C(=O)c2ccccc2)oc2ccccc12
- IC50 (K562 [4]): 1000 nM
- Flu intensity [7]: 103
- Activity (K562 [8]): 68.32%
- IC50 (Tubulin): > 20000 nM
- Activity (K562 [9]): 11.4%
- Activity (K562 [10]): 20.28%
- AC50 (K562 [6]): 5900 nM

SMILES: COc1cc(C(=O)c2sc3c(C)cccc3c2NC(=O)CI)cc(OC)c1OC
- Activity (K562 [11]): 2.99%
- Activity (K562 [12]): 79.88%
- IC50 (K562 [4]): 400 nM
- inhibition (Bos taurus): 65%
- IC50 (Tubulin): 1100 nM
- Flu intensity [13]: 45.2
- Activity (K562 [14]): 17.13%
- AC50 (K562 [6]): 2800 nM

SMILES: COc1cc2oc(C(=O)c3cc(OC)c(OC)c(OC)c3)c(C)c2cc1NC(=O)CI
- Ratio IC50 (K562 [15]): 3.1
- Activity (K562 [16]): 35.47%
- Ratio IC50 (K562 [17]): 2.7
- inhibition [18]: 44%
- IC50 (K562 [4]): 70 nM
- Flu intensity [19]: 176
- Activity (K562 [20]): 35.78%
- Activity (K562 [21]): 28.76%
- AC50 (K562 [6]): 250 nM
